Data taken from paper PMC6728149 (Science signaling, 2019).
“Also recorded” adds a separate entry of the source.

What was measured:
Type in all cases: cell-based, human
MYC mRNA = MYC mRNA by qPCR; conditions: MIA PaCa-2 cells
Procedure, shortened: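 MIA PaCa-2 cells were compound-treated (6 h where stated). MYC mRNA was measured by qPCR, normalized to GAPDH or BACT mRNA, and analysed by the ddCT method.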

EGFP-MYC = assay: GPS-MYC degradation screen; conditions: 6 hours; for effect on EGFP-MYC stability in the GPS-MYC screen: 20 μM
Procedure, shortened: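 MIA PaCa-2 cells were lentivirally transduced with DsRed-IRES-EGFP-MYC and selected with 2 μg/ml puromycin. Frozen stocks were thawed, grown 2 days, then plated at 20,000 cells/well in 384-well plates. Next day, compound was given in DMEM/2% FBS for 6 h. Controls were DMSO, cycloheximide (final 7.5 μg/ml) and MG132 (final 3.75 μM). Cells were detached with Accumax (20 min, 37 °C) and read by plate flow cytometer for EGFP/DsRed. Values were normalized to control wells; run in duplicate.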

MYC = MYC protein levels by immunoblot in MIA PaCa-2 cells; conditions: 6 hours
CDK9 = assay: pPol II; conditions: MIA PaCa-2 cells, 6 hours
Procedure, shortened: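 After 6 h compound exposure, MIA PaCa-2 lysates were made in 1% Triton buffer, pH 7.4, with protease and phosphatase inhibitors, cleared at 18,000 x g, 15 min, 4 °C, and quantified by Bradford. pPol II and MCL-1 were immunoblotted as CDK9 signaling read-outs.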

MYC Ser^62 = assay: pMYC Ser62 immunoblot in MIA PaCa-2 cells; conditions: 30 min
Procedure, shortened: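 MIA PaCa-2 cells were exposed to CDK9 inhibitors for 30 min. Lysates were cleared at 18,000 x g, 15 min, 4 °C, and protein was quantified by Bradford. pMYC Ser62 and total MYC were immunoblotted.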

CDK8/19 = assay: pSTAT1; conditions: MIA PaCa-2 cells
Procedure, shortened: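 CDK8/19 inhibition in compound-treated MIA PaCa-2 cells was read as pSTAT1 by immunoblot. Lysis was in 1% Triton buffer (25 mM Tris pH 7.4) with protease and phosphatase inhibitors; clarification was at 18,000 x g, 15 min, 4 °C. Blots are representative of at least three independent experiments.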

| Structure (SMILES) | effect on EGFP-MYC stability in the GPS-MYC screen (EGFP-MYC) | endogenous MYC protein levels (MYC) | further results |
| --- | --- | --- | --- |
| COC(=O)Nc1nc2ccc(Oc3ccc(NC(=O)Nc4ccccc4)cc3)cc2[nH]1 [UNC10112731] | increased EGFP-MYC without affecting DsRed |  | MYC mRNA levels (MYC mRNA): not due to increased transcription; EGFP-MYC and endogenous MYC levels in GPS-MYC cells (EGFP-MYC; secondary validation, flow cytometry and immunoblot): dose-dependent increase in EGFP-MYC and endogenous MYC levels |
| O=C(Nc1n[nH]c2nc(-c3ccco3)c(Br)cc12)C1CC1 [UNC10112671] | stabilized MYC |  |  |
| COc1ncc2cc(C(=O)Nc3cc(C(=O)NCc4cccc(Cl)c4)ccc3Cl)c(=O)[nH]c2n1 [TC-S 7004] |  | failed to cause a dose-dependent loss of endogenous MYC protein |  |
| CCOc1cc(N2CCC(O)CC2)ccc1Nc1ncc2c(n1)N(C)c1ccccc1C(=O)N2C [XMD8–92] |  |  | phosphorylation of RNA polymerase II (pPol II) at S2 (CDK9): did not reduce phosphorylation of the CDK9 substrate Pol II |
| CN(C)CCOc1ccc(-c2nc(-c3ccncc3)c(-c3ccc4c(c3)CC/C4=N\O)[nH]2)cc1.Cl.O [UNC10112687] | destabilized MYC |  |  |
| CC(C)(C)c1cnc(CSc2cnc(NC(=O)C3CCN(CC(=O)NCCOCCOCCOCCNc4cccc5c4C(=O)N(C4CCC(=O)NC4=O)C5=O)CC3)s2)o1 (stereo not shown) [THAL-SNS-032] |  |  | MYC phosphorylation at Ser^62 (MYC Ser^62): decreased MYC phosphorylation at Ser^62 |
| S=C(NCc1ccc2c(c1)OCO2)N1CCN(c2ncnc3c2oc2ccccc23)CC1 [amuvatinib] |  | did not increase endogenous MYC in a dose-dependent manner; also recorded: failed to cause a dose-dependent loss of endogenous MYC protein |  |
| CN1CCN(C(=O)c2ccc3cc(CCNc4ncnc5ccc(C#N)cc45)ccc3c2)CC1 [Senexin B] |  | but not MYC protein levels | MCL-1 protein levels (CDK9): absence of a reduction in MCL-1; pSTAT1 (phosphorylation of STAT1 at S727) (CDK8/19): reduction in pSTAT1 |
| COc1cc(N2CCN(C)CC2)ccc1Nc1nccc(-c2cn(C)c3cnccc23)n1 [AZ191] |  | failed to cause a dose-dependent loss of endogenous MYC protein |  |
